Data published in PubChem BioAssay.
Unmarked numbers belong to inactive results. Inconclusive results are not listed. The source made the active and inactive calls.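 How the source made its calls, unless noted: active means viability at or below 27.92% in each of two runs, the all-compound median minus 4 SD; inconclusive means no clear call, values can overlap the other calls; inactive means the rest.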

Tests used:
[1] = S. cerevisiae growth inhibition in permissive medium (OD615), pilot counter-assay for S. cerevisiae lifespan shortening project, permissive growth control (AID 705;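 active means growth inhibition above 25% in both replicates, a cutoff set 3 SD above the mean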); conditions: OD615, 24 h, at 10 µM, hits give high values
In short: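 Test system: Saccharomyces cerevisiae strain carrying genetically modified DeaD replicative-lifespan system; buffer or medium: SC raffinose/galactose permissive medium; dosing: one dose 10 µM, DMSO 0.25% final; times: 24 h exposure, 30 °C; measured by: OD at 615 nm; read-out basis: growth inhibition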

[2] = S. cerevisiae growth inhibition in restrictive medium, OD615, pilot screen, restrictive growth control, yeast lifespan reduction project (AID 706;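 active means growth inhibition above a set limit, 3 SD over mean compound inhibition, in both replicates, cut at about 43% in these data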;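 further: modified DeaD lifespan yeast strain shifted to restrictive glucose medium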); conditions: OD615, 48 h, at 10 µM, hits give high values
In short: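 material = engineered S. cerevisiae DeaD strain | buffer or medium = glucose-based CSMM-D restrictive medium | dosing = one concentration, 10 µM final, 0.25% DMSO | schedule = 4 h pre-growth plus 48 h compound exposure, 30 °C | detection = OD615 absorbance reading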

[3] = doxorubicin toxicity protection in MRP-1 cells – H69AR cells, CellTiter-Glo, duplicate, MRP-1 activator project, pilot screen (AID 807;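 active means viability increase at or above a cutoff of the median across tested compounds plus 3 SD, cut at about 8.5% in these data, passing the limit was not always enough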;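 further: compound pretreatment 18-22 h then 72 h combined with doxorubicin; 0% = doxorubicin alone and 100% = vehicle without doxorubicin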); conditions: H69AR viability with doxorubicin, CellTiter-Glo luminescence; at 10 µM; hits give high values
[4] = viability of HCT116 without oncogenic beta-catenin – human colon tumor cells, pilot screen (AID 823;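 active means cell viability at or below a set limit in both duplicate runs, the limit being the all-compound median minus 4 SD, cut at about 23% in these data, passing the limit was not always enough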;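 further: 0% = wells killed by 20 µM Hyamine and 100% = untreated DMSO cell wells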); conditions: HCT116 beta-catenin knockout viability, CellTiter-Glo, 60 h; at 10 µM; hits give low values
[5] = viability of PTEN-null HCT116 cells – cell-based, HCT116 clonal line, CellTiter-Glo, pilot screen (AID 824); conditions: HCT116 PTEN-deleted viability, 60 h, at 10 µM, hits give low values;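 further: 0% = 20 µM Hyamine control and 100% = vehicle cell control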
[6] = RAM pathway blockade in budding yeast – dse1pr::URA3 reporter, 5-FOA selection, pilot screen (AID 869;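 active means inhibition over a set limit, the all-compound mean plus 3 SD, in both replicate runs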;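 further: 0% = DMSO wells with no growth and 100% = 10 µM 1-NA-PP1 with full growth; RAM network block rescues cells from 5-FOA so hits raise OD615 growth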); conditions: S. cerevisiae dse1pr::URA3 5-FOA growth, OD615, 2 d; at 10 µM; hits give high values; strain carries analog-sensitive mutant Cbk1 kinase
[7] = RAM signaling pathway blockade in yeast – S. cerevisiae, Pdr1DBD-CYC8 efflux-inhibited sensitized strain, primary screen (AID 1298;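 active means RAM network inhibition above 8.4% in each of two replicates, 3 SD over the compound average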;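 further: 0% = DMSO untreated cells without growth and 100% = 10 µM 1-NA-PP1 full growth; higher means more yeast growth rescued from 5-FOA killing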); conditions: S. cerevisiae cbk1-as DSE1-URA3 strain, 5-FOA growth OD615, 2 d; at 50 µM; hits give high values

CC(NC(=O)Cn1cc2c(n1)CCCCC2)c1ccccc1 (configuration not stated)
growth inhibition [1]: -0.875%
growth inhibition [2]: 2.88%
viability increase [3]: 3.53%
viability [4]: 101%
viability [5]: 100%
inhibition [6]: -0.32%
RAM network inhibition [7]: 0.87%

O=C(Nc1cccnc1)C(Cc1ccccc1)n1cccc1 (configuration not stated)
growth inhibition [1]: -15.5%
growth inhibition [2]: -13.4%
viability increase [3]: -4.93%
viability [4]: 102%
viability [5]: 91.8%
inhibition [6]: 0.44%
RAM network inhibition [7]: 4.6%

COC(=O)C1=C(C)N(C)C(=O)NC1c1ccc(C)cc1 (configuration not stated)
growth inhibition [1]: 0.9%
growth inhibition [2]: -13.4%
viability increase [3]: 0.2%
viability [4]: 105%
viability [5]: 101%
inhibition [6]: 2.69%
RAM network inhibition [7]: -0.17%

COc1ccc(S(=O)(=O)Cc2ccc(C(=O)N3CCN(c4cc(Cl)ccc4C)CC3)o2)cc1
growth inhibition [1]: -4.16%
growth inhibition [2]: -10.7%
viability increase [3]: -2.31%
viability [4]: 76.8%
viability [5]: 67%
inhibition [6]: 2.08%
RAM network inhibition [7]: 3.33%

CC1=CS/C(=C(/C#N)C(=O)N2CCCCC2)N1c1ccccc1
growth inhibition [1]: -0.66%
growth inhibition [2]: -8.34%
viability increase [3]: -1.48%
viability [4]: 97.3%
viability [5]: 95.8%
inhibition [6]: 0.425%
RAM network inhibition [7]: 2.37%

COc1ccc(OC)c2c1sc(=NC(=O)C(C)C)n2C
growth inhibition [1]: -3.95%
growth inhibition [2]: 17.4%
viability increase [3]: -3.34%
viability [4]: 79.2%
viability [5]: 74.1%
inhibition [6]: 0.575%
RAM network inhibition [7]: 3%

O=C1CCCCCN1CP(=O)(O)CCc1ccccc1
growth inhibition [1]: -5.01%
growth inhibition [2]: -0.455%
viability increase [3]: -0.2%
viability [4]: 100%
viability [5]: 104%
inhibition [6]: 1.19%
RAM network inhibition [7]: 0.42%

Cc1cccc(N=C2NC(=O)/C(=C3/C(=O)N(C)c4ccccc43)S2)c1C
growth inhibition [1]: -18.4%
growth inhibition [2]: -15.6%
viability increase [3]: -7.01%
viability [4]: 95.5%
viability [5]: 91.1%
inhibition [6]: 2.91%
RAM network inhibition [7]: 1.77%

O=S(=O)(NCCSc1nnc(-c2ccco2)n1-c1ccccc1)c1ccccc1
growth inhibition [1]: -14.1%
growth inhibition [2]: -19.2%
viability increase [3]: -3.53%
viability [4]: 83.9%
viability [5]: 87.1%
inhibition [6]: 1.52%
RAM network inhibition [7]: 6.44%

COc1ccc2occ(C(=O)c3ccc(N=C(C)N(C)C)cc3)c2c1
growth inhibition [1]: -7.86%
growth inhibition [2]: -16.5%
viability increase [3]: -1.53%
viability [4]: 58.4%
viability [5]: 70.1%
inhibition [6]: 1.21%
RAM network inhibition [7]: 0.89%

Cn1c(NC(=O)Cc2ccc(F)cc2)cc(=O)n(C)c1=O
growth inhibition [1]: -5.41%
growth inhibition [2]: -2.77%
viability increase [3]: 3.42%
viability [4]: 109%
viability [5]: 95.4%
inhibition [6]: 1.83%
RAM network inhibition [7]: 0.62%

CCOc1ccc(Cn2nnc(C(=O)NCCc3ccccc3)c2N)cc1
growth inhibition [1]: 1.4%
growth inhibition [2]: 2.79%
viability increase [3]: 10.7% (active)
viability [4]: 96.9%
viability [5]: 89.9%
inhibition [6]: 2.5%
RAM network inhibition [7]: 4.53%

COC(=O)c1cc(OC)c(OC)cc1N=CC1=C(O)CC(C)(C)CC1=O
growth inhibition [1]: -14.9%
growth inhibition [2]: -8.12%
viability increase [3]: -0.98%
viability [4]: 99.5%
viability [5]: 94.1%
inhibition [6]: 1.6%
RAM network inhibition [7]: 3.12%

Cc1nnc(NC(=O)CCCCCN2C(=O)C3C4C=CC(C4)C3C2=O)s1 (configuration not stated)
growth inhibition [1]: -10.6%
growth inhibition [2]: -1.29%
viability increase [3]: 1.66%
viability [4]: 96.7%
viability [5]: 102%
inhibition [6]: -0.595%
RAM network inhibition [7]: 3.05%

Cc1cc(C)nc(SCC(=O)Nc2ccc(S(=O)(=O)Nc3onc(C)c3C)cc2)n1
growth inhibition [1]: -5.04%
growth inhibition [2]: 14%
viability increase [3]: 0.95%
viability [4]: 109%
viability [5]: 101%
inhibition [6]: 0.88%
RAM network inhibition [7]: -1.62%

O=C(O)CCn1c(=O)[nH]c2ccccc2c1=O
growth inhibition [1]: -6.32%
growth inhibition [2]: -15.1%
viability increase [3]: 0.62%
viability [4]: 109%
viability [5]: 105%
inhibition [6]: 1.34%
RAM network inhibition [7]: 0.63%

CCc1ccc(NC(=O)CSc2nc3c(c(=O)n(C)c(=O)n3C)n2C)cc1
growth inhibition [1]: 3.77%
growth inhibition [2]: -8%
viability increase [3]: -1.41%
viability [4]: 91.8%
viability [5]: 94.6%
inhibition [6]: 1.03%
RAM network inhibition [7]: 0.68%

O=C(Nc1nnc(CC(=O)N2CCCC2)s1)c1cnccn1
growth inhibition [1]: -3.58%
growth inhibition [2]: 4.7%
viability increase [3]: -1.2%
viability [4]: 104%
viability [5]: 100%
inhibition [6]: 1.66%
RAM network inhibition [7]: -0.94%

COc1ccc(CCNC(=O)c2cnccn2)cc1
growth inhibition [1]: -10.1%
growth inhibition [2]: -2.55%
viability increase [3]: 0.3%
viability [4]: 102%
viability [5]: 87.2%
inhibition [6]: 3.53%
RAM network inhibition [7]: 2.5%

CCn1c(O)c(C2=NCCCC2)c2ccccc21
growth inhibition [1]: 0.575%
growth inhibition [2]: 11.6%
viability increase [3]: -0.12%
viability [4]: 95%
viability [5]: 102%
inhibition [6]: -0.49%
RAM network inhibition [7]: 1.14%

COc1ccc(OC)c2sc(NC(=O)C3=COCCO3)nc12
growth inhibition [1]: -14.8%
growth inhibition [2]: 0.525%
viability increase [3]: -2.76%
viability [4]: 93%
viability [5]: 90.9%
inhibition [6]: 0.98%
RAM network inhibition [7]: 3.16%

NC(=O)CSc1nnc(Cn2c(=O)sc3ccccc32)n1-c1ccccc1
growth inhibition [1]: -6.81%
growth inhibition [2]: -0.84%
viability increase [3]: -0.83%
viability [4]: 98.5%
viability [5]: 96.8%
inhibition [6]: 2.02%
RAM network inhibition [7]: 2.47%

CCc1nc(SCC(=O)c2ccc(C)c(C)c2)n[nH]1
growth inhibition [1]: -9.29%
growth inhibition [2]: 4.11%
viability increase [3]: 2.14%
viability [4]: 102%
viability [5]: 104%
inhibition [6]: 0.56%
RAM network inhibition [7]: 6.63%

Cc1cc(C(=O)NCC(c2ccco2)N(C)C)no1 (configuration not stated)
growth inhibition [1]: -3.54%
growth inhibition [2]: -10.7%
viability increase [3]: -2.83%
viability [4]: 98.1%
viability [5]: 99.6%
inhibition [6]: 1.4%
RAM network inhibition [7]: 8.39%

O=C(OCCOCCN=C1NS(=O)(=O)c2ccccc21)C1CC(=O)N(c2ccccc2)C1 (configuration not stated)
growth inhibition [1]: 4.05%
growth inhibition [2]: 5.13%
viability increase [3]: -1.16%
viability [4]: 100%
viability [5]: 87.3%
inhibition [6]: 2.11%
RAM network inhibition [7]: 1.23%

COc1ccc(OC)c(NC(=O)Nc2nnc(N3CCC(C)CC3)s2)c1
growth inhibition [1]: -10.7%
growth inhibition [2]: -9.16%
viability increase [3]: 0.87%
viability [4]: 93.1%
viability [5]: 92.7%
inhibition [6]: 1.01%
RAM network inhibition [7]: 2.27%

CC(=O)c1c(C)oc(C)c1CSCc1ccc(C(=O)O)o1
growth inhibition [1]: -4.54%
growth inhibition [2]: 0.22%
viability increase [3]: -2.16%
viability [4]: 95.7%
viability [5]: 97.9%
inhibition [6]: 0.665%
RAM network inhibition [7]: 3.55%

O=C(N1CCOCC1)N1CCN(c2ccccc2F)CC1
growth inhibition [1]: -0.135%
growth inhibition [2]: 0.07%
viability increase [3]: -2.64%
viability [4]: 97.9%
viability [5]: 99.7%
inhibition [6]: 0.325%
RAM network inhibition [7]: 4.21%

COc1cc2[nH]c(=O)n(CCCCCC(=O)N3CCN(c4ccccc4)CC3)c(=O)c2cc1OC
growth inhibition [1]: -20.4%
growth inhibition [2]: -2.1%
viability increase [3]: -4.46%
viability [4]: 58.5%
viability [5]: 52.5%
inhibition [6]: 1.25%
RAM network inhibition [7]: 0.58%

Fc1ccc(CSc2nnc(-c3cccnc3)n2Cc2ccco2)cc1
growth inhibition [1]: 1.42%
growth inhibition [2]: 10.1%
viability increase [3]: -2.14%
viability [4]: 90.8%
viability [5]: 99.8%
inhibition [6]: 1.94%
RAM network inhibition [7]: 2.25%

CCOC(=O)c1c2n(c3c(NCc4ccccc4)ncnc13)CCCC2
growth inhibition [1]: -11.4%
growth inhibition [2]: -10.9%
viability increase [3]: -7.91%
viability [4]: 83.6%
viability [5]: 78.7%
inhibition [6]: 1.23%
RAM network inhibition [7]: 2.51%

COc1ccc(N2C(=O)CCC(C(=O)N3CCC(C(N)=O)CC3)C2c2ccc(F)cc2)cc1 (configuration not stated)
growth inhibition [1]: -5.89%
growth inhibition [2]: -16.2%
viability increase [3]: -0.33%
viability [4]: 99.6%
viability [5]: 102%
inhibition [6]: 1.6%
RAM network inhibition [7]: 3.66%

CCCCn1c(C(C)NC(=O)CCC)nc2ccccc21 (configuration not stated)
growth inhibition [1]: -1.25%
growth inhibition [2]: -0.375%
viability increase [3]: 1.35%
viability [4]: 86.2%
viability [5]: 91%
inhibition [6]: 0.88%
RAM network inhibition [7]: 7.23%

O=C1NCCCC1C(=O)NCCN1C(=O)CCC1=O (configuration not stated)
growth inhibition [1]: -14.3%
growth inhibition [2]: -7.9%
viability increase [3]: 0.1%
viability [4]: 96.7%
viability [5]: 96%
inhibition [6]: 1.04%
RAM network inhibition [7]: 3.29%

COc1ccc(C)cc1Nc1cc(C)nc2nc(C)nn12
growth inhibition [1]: -8.41%
growth inhibition [2]: 1.49%
viability increase [3]: -4.98%
viability [4]: 64.4%
viability [5]: 57.3%
inhibition [6]: 1.47%
RAM network inhibition [7]: 0.57%

COc1ccccc1N1C(=O)N(C(C)=O)C2C1Nc1ccccc1N2C (configuration not stated)
growth inhibition [1]: -2.22%
growth inhibition [2]: -10%
viability increase [3]: -5.51%
viability [4]: 78.2%
viability [5]: 86.5%
inhibition [6]: 1.71%
RAM network inhibition [7]: 4.65%
